Data published in ChEMBL document CHEMBL2046311, “Design, synthesis, and molecular hybrids of caudatin and cinnamic acids as novel anti-hepatitis B virus agents” (Eur J Med Chem, 2012).

How the values were obtained:
[1] = Selectivity index, ratio of CC50 for human HepG2(2.2.15) cells to IC50 for Hepatitis B virus infected in human HepG2(2.2.15) cells assessed as inhibition of viral e antigen secretion; assay type: functional
Method in brief: (§1)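 SI calculated as CC50 (MTT, HepG 2.2.15) divided by IC50 for the named read-out (HBV DNA by real-time PCR, or HBeAg or HBsAg secretion by ELISA), in the same cell line.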

[2] = tested on: Mus musculus; experiment: Acute toxicity in Kunming mouse assessed as mortality at 1250 mg/kg, po administered as single dose measured up to 14 days; assay type: organism-based; parameters: dose 1250 mg/kg, route oral; settings: in vivo, 336 h
[3] = Cytotoxicity against human HepG2(2.2.15) cells assessed as cell viability at 10 uM after 72 hrs by MTT assay; assay type: cell-based; settings: hepg2 2.2.15, 72 h
Method in brief: (§2)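 Cell viability measured by MTT under the 10 μM luciferase reporter treatment conditions, at 48 h and 72 h.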

[4] = tested on: Mus musculus; experiment: Acute toxicity in Kunming mouse assessed as mortality at 250 mg/kg, po administered as single dose measured up to 14 days; assay type: organism-based; parameters: dose 250 mg/kg, route oral; settings: in vivo, 336 h
[5] = Cytotoxicity against human HepG2(2.2.15) cells assessed as cell viability at 10 uM after 48 hrs by MTT assay; assay type: cell-based; settings: hepg2 2.2.15, 48 h; method in brief: as §2
[6] = tested on: Nucleic Acid; experiment: Increase of enhancer 1 transcriptional activity in HBV infected in human HepG2(2.2.15) cells transfected with pGL3 at 10 uM after 3 days by luciferase reporter gene assay relative to mock-treated control; assay type: cell-based; settings: Hepatitis B virus
Method in brief: (§3)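 HepG 2 cells transiently transfected by Lipofectamine 2000 with HBV promoter/enhancer firefly luciferase reporters in pGL3, with phRL-CMV Renilla luciferase as internal control. Cells split 24 h after transfection and cultured 3 days, then treated at 10 μM for 3 days. Dual-luciferase read-out in triplicate. Fold activity = treated/mock-treated activity.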

[7] = tested on: Mus musculus; experiment: Acute toxicity in Kunming mouse assessed as abnormality at 50 to 1250 mg/kg, po administered as single dose measured up to 14 days; assay type: organism-based; parameters: dose 50-1250 mg/kg, route oral; settings: in vivo, 336 h
[8] = tested on: Mus musculus; experiment: Acute toxicity in Kunming mouse assessed as change in body weight at 250 mg/kg, po administered as single dose measured on day 7 (Rvb =26.3 g); assay type: organism-based; parameters: dose 250 mg/kg, route oral; settings: in vivo
[9] = tested on: Hepatitis B virus; experiment: Antiviral activity against Hepatitis B virus infected in human HepG2(2.2.15) cells assessed as inhibition of viral e antigen secretion by ELISA; assay type: functional, organism-based
Method in brief: (§4)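 HepG 2.2.15 cells in RPMI-1640 with 10% fetal calf serum at 37 °C, 5% CO2. Compounds dissolved in DMSO, culture DMSO below 2.5 μL/mL. Secreted HBeAg and HBsAg measured by ELISA. IC50 values are means of at least two experiments.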

[10] = tested on: Mus musculus; experiment: Acute toxicity in Kunming mouse assessed as change in body weight at 1250 mg/kg, po administered as single dose measured on day 14 (Rvb =28.5 g); assay type: organism-based; parameters: dose 1250 mg/kg, route oral; settings: in vivo
[11] = tested on: Mus musculus; experiment: Acute toxicity in Kunming mouse assessed as change in body weight at 250 mg/kg, po administered as single dose measured on day 14 (Rvb =28.5 g); assay type: organism-based; parameters: dose 250 mg/kg, route oral; settings: in vivo
[12] = Cytotoxicity against human HepG2(2.2.15) cells by modified-MTT assay; assay type: cell-based
Method in brief: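 HepG 2.2.15 cells in RPMI-1640 with 10% fetal calf serum at 37 °C, 5% CO2. Compounds in DMSO, final DMSO below 2.5 μL/mL. Viability read by modified MTT method. CC50 is the mean of at least two experiments.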

[13] = tested on: Nucleic Acid; experiment: Inhibition of X promoter transcriptional activity in HBV infected in human HepG2(2.2.15) cells transfected with pGL3 at 10 uM after 3 days by luciferase reporter gene assay relative to mock-treated control; assay type: cell-based; settings: Hepatitis B virus; method in brief: as §3
[14] = tested on: Hepatitis B virus; experiment: Antiviral activity against Hepatitis B virus infected in human HepG2(2.2.15) cells assessed as inhibition of viral DNA replication by PCR analysis; assay type: functional, organism-based
Method in brief: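 HepG 2.2.15 cells grown in RPMI-1640 with 10% fetal calf serum, […] and penicillin/streptomycin at 37 °C, 5% CO2. Compounds added in DMSO, kept below 2.5 μL/mL. HBV DNA quantified by SYBR Green real-time PCR with HBV-specific primers spanning 541–591 bp. IC50 values are means of at least two experiments.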

[15] = tested on: Mus musculus; experiment: Acute toxicity in Kunming mouse assessed as change in body weight at 1250 mg/kg, po administered as single dose measured on day 7 (Rvb =26.3 g); assay type: organism-based; parameters: dose 1250 mg/kg, route oral; settings: in vivo
[16] = tested on: Mus musculus; experiment: Acute toxicity in Kunming mouse assessed as mortality at 50 mg/kg, po administered as single dose measured up to 14 days; assay type: organism-based; parameters: dose 50 mg/kg, route oral; settings: in vivo, 336 h
[17] = tested on: Mus musculus; experiment: Acute toxicity in Kunming mouse assessed as change in body weight at 50 mg/kg, po administered as single dose measured on day 14 (Rvb =28.5 g); assay type: organism-based; parameters: dose 50 mg/kg, route oral; settings: in vivo
[18] = tested on: Mus musculus; experiment: Acute toxicity in po dosed Kunming mouse; assay type: organism-based; settings: in vivo
[19] = Selectivity index, ratio of CC50 for human HepG2(2.2.15) cells to IC50 for Hepatitis B virus infected in human HepG2(2.2.15) cells assessed as inhibition of viral surface antigen secretion; assay type: functional; method in brief: as §1
[20] = Selectivity index, ratio of CC50 for human HepG2(2.2.15) cells to IC50 for Hepatitis B virus infected in human HepG2(2.2.15) cells assessed as inhibition of viral DNA replication; assay type: functional; method in brief: as §1
[21] = tested on: Mus musculus; experiment: Acute toxicity in Kunming mouse assessed as change in body weight at 50 mg/kg, po administered as single dose measured on day 7 (Rvb =26.3 g); assay type: organism-based; parameters: dose 50 mg/kg, route oral; settings: in vivo
[22] = tested on: Hepatitis B virus; experiment: Antiviral activity against Hepatitis B virus infected in human HepG2(2.2.15) cells assessed as inhibition of viral surface antigen secretion by ELISA; assay type: functional, organism-based; method in brief: as §4

| SMILES | Ratio CC50/IC50 [1] | IC50 [9] | CC50 [12] | IC50 [14] | Ratio CC50/IC50 [19] | Ratio CC50/IC50 [20] | IC50 [22] | also measured |
| --- | --- | --- | --- | --- | --- | --- | --- | --- |
| COc1cc(/C=C/C(=O)O[C@H]2CC[C@@]3(C)C(=CC[C@]4(O)[C@@H]3C[C@@H](OC(=O)/C=C(\C)C(C)C)[C@@]3(C)[C@]4(O)CC[C@@]3(O)C(C)=O)C2)cc(OC)c1OC | >330 | 5.52 µM | > 1820 µM | 2.44 µM | >330 | >746.6 | 5.52 µM | Activity [2]: Non-toxic; Activity [3]: 85.6%; Activity [4]: Non-toxic; Activity [5]: 97.4%; fold change (FC) [6]: 9.4; Activity [7]: Non-toxic; Activity [8]: 27.3%; Activity [10]: 28.8%; Activity [11]: 29.8%; fold change (FC) [13]: 5.6; Activity [15]: 26.5%; Activity [16]: Non-toxic; Activity [17]: 28.9%; LD50 [18]: 1250 mg/kg; Activity [21]: 26.7% |
| CC(=O)[C@]1(O)CC[C@@]2(O)[C@]1(C)[C@H](OC(=O)/C=C(\C)C(C)C)C[C@@H]1[C@@]3(C)CC[C@H](OC(=O)/C=C/c4ccccc4C)CC3=CC[C@]12O | 6 | 230 µM | 1370 µM | 7.2 µM | 16.9 | 190.4 | 81.1 µM | – |
| CC(=O)[C@]1(O)CC[C@@]2(O)[C@]1(C)[C@H](OC(=O)/C=C(\C)C(C)C)C[C@@H]1[C@@]3(C)CC[C@H](OC(=O)/C=C/c4cccc([N+](=O)[O-])c4)CC3=CC[C@]12O | >7.7 | 207 µM | > 1590 µM | 56.7 µM | >31.7 | >28.1 | 50.3 µM | – |
| CC(=O)[C@]1(O)CC[C@@]2(O)[C@]1(C)[C@H](OC(=O)/C=C(\C)C(C)C)C[C@@H]1[C@@]3(C)CC[C@H](OC(=O)/C=C/c4ccc(F)c(F)c4)CC3=CC[C@]12O | >18.7 | 69.2 µM | > 1290 µM | 4.66 µM | >82.7 | >277 | 15.6 µM | – |
| CCOc1cccc(/C=C/C(=O)O[C@H]2CC[C@@]3(C)C(=CC[C@]4(O)[C@@H]3C[C@@H](OC(=O)/C=C(\C)C(C)C)[C@@]3(C)[C@]4(O)CC[C@@]3(O)C(C)=O)C2)c1 | >15.2 | 141 µM | > 2140 µM | 9.3 µM | >85.9 | >230.1 | 24.9 µM | – |
| CC(=O)[C@]1(O)CC[C@@]2(O)[C@]1(C)[C@H](OC(=O)/C=C(\C)C(C)C)C[C@@H]1[C@@]3(C)CC[C@H](OC(=O)/C=C/c4cccc(F)c4)CC3=CC[C@]12O | >84.7 | 12.6 µM | > 1060 µM | 4.75 µM | >126.7 | >224 | 8.4 µM | – |
